Experimental data from paper PMC9026613 (Current Therapeutic Research, Clinical and Experimental, 2022).
Read-outs that look alike come from different tables or passages of the source.

Legend:
healthy volunteers [1] = assay type: in vivo, human
dogs = conditions: cardiovascular telemetry; nonclinical studies, ref not given; cited from earlier work
[2] = cited from earlier work
healthy volunteers [3] = experiment: Cardiac repolarization: by-time point analysis of QTcF; assay type: in vivo, human; conditions: least squares mean
Procedure, shortened: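 Single IV dose of test compound or placebo. Continuous Holter 12-lead ECG with supine rest ≥15 min. Extractions at 45, 30 and 15 min predose and at 5–240 min and 24 h postdose, up to 10 nonoverlapping 10-s replicates per point. Lead II was primary. QTcF=QT/RR^1/3. Analysed in a linear mixed-effects model on ΔQTcF (fixed: time, treatment, interaction; baseline covariate), placebo pooled.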

plasma glucose [4] = experiment: Plasma glucose response; assay type: in vivo, human
healthy volunteers [5] = experiment: Concentration-QTc analysis, linear mixed-effects model; assay type: in vivo, human; conditions: not significant at the 0.1 level
plasma glucose [6] = conditions: following insulin-induced hypoglycemia; cited from earlier work
healthy volunteers [7] = experiment: Concentration-QTc analysis, Emax model; assay type: in vivo, human; conditions: for ΔΔQTcF estimate at geometric mean Cmax: Emax model prediction, mean (90% CI)
Procedure, shortened: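 Placebo-adjusted ΔQTcF for each subject and time point = individual ΔQTcF minus the estimated time effect at that point. ΔΔQTcF predicted at the geometric mean peak concentration per dose.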

healthy volunteers [8] = assay type: in vivo, human; remark: listed apart in the source
Procedure, shortened: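 Single IV (0.03–1.5 mg) or SC (0.6 mg) dose, or IV placebo. Safety was monitored throughout the study by AE recording, vital signs, clinical laboratory tests, physical examination, 12-lead ECG and injection-site reaction checks. TEAEs were tallied per participant by treatment.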

[9] = Pharmacokinetics of dasiglucagon in plasma after IV or SC dosing, Phase I trial; assay type: in vivo, human
Procedure, shortened: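 Single IV doses of 0.03, 0.1, 0.3, 0.6 or 1.5 mg from a 4 mg/mL solution diluted with vehicle, after a fast of ≥8 h. One cohort got 0.6 mg SC into the abdomen by prefilled syringe. Plasma sampled over 4 h (IV) or 5 h (SC). Dose proportionality by log–log power-model regression (90% CI of slope). Absolute bioavailability from a linear model of AUC, SC versus IV 0.6 mg.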

[10] = 0.6 mg single subcutaneous dose, other clinical trials; ref not given; cited from earlier work
healthy volunteers [11] = experiment: Antidasiglucagon antibody assessment; set-up: species or system human; conditions: in vivo
[12] = tested on: 8 different human cardiac ion channels (including human ether-a-go-go related gene [hERG]); conditions: 8 channels including hERG; nonclinical studies, ref not given; cited from earlier work

CC(C)C[C@H](NC(=O)[C@H](Cc1c[nH]c2ccccc12)NC(=O)[C@H](CCCCN)NC(=O)[C@@H](NC(=O)[C@H](Cc1ccccc1)NC(=O)[C@H](CCC(=O)O)NC(=O)[C@H](CCC(=O)O)NC(=O)[C@H](C)NC(=O)[C@H](CCCNC(=N)N)NC(=O)[C@H](C)NC(=O)C(C)(C)NC(=O)[C@H](CC(=O)O)NC(=O)[C@H](CC(C)C)NC(=O)[C@H](Cc1ccc(O)cc1)NC(=O)[C@H](CCCCN)NC(=O)[C@H](CO)NC(=O)[C@H](Cc1ccc(O)cc1)NC(=O)[C@H](CC(=O)O)NC(=O)[C@H](CO)NC(=O)[C@@H](NC(=O)[C@H](Cc1ccccc1)NC(=O)[C@@H](NC(=O)CNC(=O)[C@H](CCC(N)=O)NC(=O)[C@H](CO)NC(=O)[C@@H](N)Cc1c[nH]cn1)[C@@H](C)O)[C@@H](C)O)C(C)C)C(=O)N[C@@H](CCC(=O)O)C(=O)N[C@@H](CO)C(=O)N[C@H](C(=O)O)[C@@H](C)O [dasiglucagon]
Mean ΔΔHR (healthy volunteers [1]; IV 0.03 mg, 5 minutes postdose (lowest value)): –7.0 bpm
Mean ΔΔHR (healthy volunteers [1]; IV 0.6 mg, 24 hours postdose (highest value)): 7.5 bpm
effect on PR interval (healthy volunteers [1]; IV 0.03 to 1.5 mg): did not have a clinically relevant effect
effect on QRS duration (healthy volunteers [1]; IV 0.03 to 1.5 mg): did not have a clinically relevant effect
mean placebo-corrected change from baseline in heart rate (ΔΔHR) (healthy volunteers [1]; all studied IV doses 0.03 to 1.5 mg): < 10 bpm
potential for QTc prolongation in dogs (dogs): no potential for QTc prolongation
stability in aqueous solutions [2]: stable in aqueous solutions
Mean ΔΔQTcF (healthy volunteers [3]; IV 0.03 mg, 40 minutes postdose): -3.4 ms
Mean ΔΔQTcF (healthy volunteers [3]; IV 0.1 mg, 180 minutes postdose): 12.3 ms
Median time to Cmax, glucose (plasma glucose [4]; IV 0.03 mg): 17.5 min
mean maximum glucose concentration (Cmax, glucose) (plasma glucose [4]; IV 0.03 mg, healthy volunteers): 135 mg/dL
Median time to Cmax, glucose (plasma glucose [4]; IV 1.5 mg): 42.5 min
mean maximum glucose concentration (Cmax, glucose) (plasma glucose [4]; IV 1.5 mg, healthy volunteers): 160 mg/dL
plasma glucose level after subcutaneous dosing (plasma glucose [4]; SC 0.6 mg, healthy volunteers): 172 mg/dL
treatment effect-specific intercept (healthy volunteers [5]): 0.8 ms
Median time to plasma glucose recovery vs reconstituted lyophilized glucagon (plasma glucose [6]): comparable
Emax (maximum estimated effect on ΔΔQTcF) (healthy volunteers [7]; Emax model, all IV data, P = 0.0137): 3.6 ms
treatment effect–specific intercept (healthy volunteers [7]; Emax model, not significant at the 0.1 level): -0.44 ms
ΔΔQTcF estimate at geometric mean Cmax (healthy volunteers [7]; IV 0.03 mg, n = 36 overall): 1.61 ms
ΔΔQTcF estimate at geometric mean Cmax (healthy volunteers [7]; IV 0.1 mg): 2.61 ms
ΔΔQTcF estimate at geometric mean Cmax (healthy volunteers [7]; IV 0.3 mg): 2.93 ms
ΔΔQTcF estimate at geometric mean Cmax (healthy volunteers [7]; IV 0.6 mg): 3.01 ms
ΔΔQTcF estimate at geometric mean Cmax (healthy volunteers [7]; IV 1.5 mg): 3.13 ms
EC50 (healthy volunteers [7]; read-out: amount that produces half the effect of Emax, Emax model, plasma concentration, not significant at the 0.1 level): 0.426 nM
participants who experienced nausea (healthy volunteers [8]; 0.6 mg SC cohort): 4 out of 6
participants who vomited (healthy volunteers [8]; 0.6 mg SC cohort): 3 out of 6
dizziness (healthy volunteers [8]; SC and IV dasiglucagon cohorts): 2 participants
extravasation (healthy volunteers [8]; SC and IV dasiglucagon cohorts): 2 participants
headache (healthy volunteers [8]; SC and IV dasiglucagon cohorts): 2 participants
nausea (healthy volunteers [8]; SC and IV dasiglucagon cohorts): 9 participants
vomiting (healthy volunteers [8]; SC and IV dasiglucagon cohorts): 4 participants
ECG-related TEAEs or TEAEs in the system organ class cardiac disorders (healthy volunteers [8]; all cohorts): no ECG-related TEAEs
participants reporting treatment-emergent AEs (TEAEs) (healthy volunteers [8]; all dasiglucagon cohorts, 14 out of 42): 33.3%
effect on vital signs or safety laboratory parameters (healthy volunteers [8]; in vivo): No effect
injection site reactions (healthy volunteers [8]; spontaneous pain (0.1 mg IV), hematoma (0.6 mg SC), both mild): Two injection site reactions
dose proportionality of AUC and Cmax ([9]; IV dose cohorts 0.03 to 1.5 mg, power model): dose-proportional
half-life ([9]; human, plasma, iv): ~18 min
Cmax ([9]; human, plasma, iv, 0.03 mg): 0.568 nM
Cmax ([9]; human, plasma, iv, 0.1 mg): 2.39 nM
Cmax ([9]; human, plasma, iv, 0.3 mg): 6.46 nM
AUC(0-inf) ([9]; human, plasma, iv, 0.6 mg): 4.63 nM·h
Cmax ([9]; human, plasma, iv, 0.6 mg): 10.2 nM
Cmax ([9]; human, plasma, iv, 1.5 mg): 57.9 nM
AUC(0-inf) ([9]; human, plasma, sc, 0.6 mg): 2.36 nM·h
AUC(0-t) ([9]; human, plasma, sc, 0.6 mg): 2.36 nM·h
Cmax ([9]; human, plasma, sc, 0.6 mg): 1.53 nM
bioavailability ([9]; human, plasma, sc, 0.6 mg): ~51%
half-life ([9]; human, plasma, sc, 0.6 mg): ~30 min
maximum concentrations observed in any clinical trial [10]: 5000 to 6000 pmol/L
cross-reactivity of antibodies to endogenous glucagon (healthy volunteers [11]): no cross-reactivity
effect on human cardiac ion channels in vitro [12]: no effect
